Screening results (PubChem)
Hck Nef HTS: blocks Nef-activated human Hck kinase | P08631 | Recombinant Hck-YEEI plus Nef, Z-Lyte FRET kinase assay | inhibition, % at 20 µM | hit rate 0.68% among 220,000;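 active means Hck-Nef kinase inhibition above about 50%, limit read from the data; inactive means inhibition below that limit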;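 further: 0% = DMSO with Hck plus Nef and 100% = Hck alone without Nef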
Target sequence (P08631 whole entry, looked up): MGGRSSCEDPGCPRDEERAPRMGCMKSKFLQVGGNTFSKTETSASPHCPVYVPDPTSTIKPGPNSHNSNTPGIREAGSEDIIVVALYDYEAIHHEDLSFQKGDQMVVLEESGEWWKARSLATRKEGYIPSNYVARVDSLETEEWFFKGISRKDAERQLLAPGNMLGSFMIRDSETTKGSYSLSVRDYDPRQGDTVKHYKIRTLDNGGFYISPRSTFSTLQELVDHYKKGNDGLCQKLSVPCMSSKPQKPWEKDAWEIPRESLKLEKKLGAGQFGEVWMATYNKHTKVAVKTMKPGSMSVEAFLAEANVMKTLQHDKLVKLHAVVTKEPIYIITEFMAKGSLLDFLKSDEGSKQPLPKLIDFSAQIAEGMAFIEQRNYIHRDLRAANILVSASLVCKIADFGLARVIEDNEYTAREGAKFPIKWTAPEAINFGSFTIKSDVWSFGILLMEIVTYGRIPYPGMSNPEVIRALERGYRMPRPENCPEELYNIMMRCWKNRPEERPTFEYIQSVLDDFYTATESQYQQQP
Runt-SMMHC FRET: blocks binding of human RUNX1 Runt domain to CBFb-SMMHC; Q01196+Q13951; inhibition, % at 20 µM; Cerulean-Runt/Venus-CBFb-SMMHC FRET ratio 530/480, 1 h; hit rate 0.74% among 220,000;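 active means mean inhibition across duplicate retests at 20 µM reaching about 50%, limit read from the data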;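 further: 0% = DMSO wells and 100% = wells with excess untagged CBFb-SMMHC; inhibitors lower the FRET ratio by blocking Runt binding to CBFb-SMMHC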
CaV13 ICDI inh: Disruptors of the CACNA1D IQ motif to Ca2+-dependent inactivation inhibitor domain association, primary screening, Förster resonance energy transfer in intact living … | inhibition, % at 12.3 µM | HEK cells, CFP/YFP FRET ICDI-IQ, plate reader, 10 min; percent FRET-ratio fall versus neutral wells | hit rate 0.098% among 340,000;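 active means mean replicate inhibition of at least 30% and at least 1% of replicates passing that level; inconclusive means only one of the two criteria is met; inactive means neither criterion is met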;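 further: 0% = median of the neutral control wells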
RanGTP-Impb inh: disruptors of Ran-importin-beta complex formation – biochemical, FRET, CFP-Ran, YFP-importin-beta, homogeneous, primary screen | inhibition, % (concentration not given with the values) | cell-free CFP-Ran/YFP-importin-beta FRET ratio | AID 2216 | hit rate 1.1% among 300,000;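 active means more than half of the replicate wells show a fall in the fluorescence ratio signal beyond about 16%, limit read from the data, passing the limit was not always enough; inconclusive means exactly half of the replicate wells pass the set limit; inactive means fewer than half of replicates pass the limit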;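 further: 0% = DMSO wells and 100% = Ran loaded with GDP instead of GTP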
Runt-CBFb FRET: inhibitors of human RUNX1 Runt domain binding to CBFb | Q01196+Q13951 | Cerulean-Runt/Venus-CBFb FRET ratio 530/480, 1 h | inhibition, % at 20 µM | hit rate 0.46% among 220,000 | AID 1496;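 active means inhibition over about 50% at 20 µM in the single-dose screen, limit read from the data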;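 further: 0% = DMSO wells and 100% = excess unlabeled CBFb competitor control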
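test system = Cerulean-tagged RUNX1 Runt domain (FRET donor) fusion protein | reagent = Venus-CBFb binding partner, 100 nM | incubation = protein complex preformed 1 h, compound exposure 1 h, room temperature, dark | detection = FRET fluorescence | read-out basis = loss of energy transfer signal | controls = 5 µM unlabeled CBFb as full-inhibition high control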
An asterisk follows results filed as active; ? = inconclusive; · = not tested or not shown; + = active, no number. Compounds with a hit are over-represented: about 1.5% of the library has one in this group of screens.

SMILES | Hck Nef HTS | Runt-SMMHC FRET | CaV13 ICDI inh | RanGTP-Impb inh | Runt-CBFb FRET
Nc1c(/C=C2\C=Nc3ccccc32)c(=O)nc2sc(CC(=O)N3CCOCC3)nn12 | · | · | -1.8 | 20.3* | ·
Cc1ccc(NC(=O)c2cc3ccccc3oc2=N)cc1 | · | · | -19.6 | -5.9 | ·
O=C(NC1CCCC1)c1ccc2nc(-c3ccco3)c(-c3ccco3)nc2c1 | 11.5 | -22.7 | · | · | -4.0
CCOc1ccccc1N=c1oc2cc(O)ccc2cc1C(=O)NCC1CCCO1 (centres undefined) | 59.3* | 58.7* | 32.8* | 180.4* | 52.6*
CC(=O)N1CCc2c(sc(NC(=O)c3ccc([N+](=O)[O-])o3)c2C#N)C1 | 7.5 | -8.1 | -3.6 | -1.6 | 2.5
COC(=O)C1=CN(Cc2ccc(OC)cc2)C=C(C(=O)OC)C1c1cc(OC)c(OC)c(OC)c1 | · | · | · | 12.6 | ·
O=C(NCCc1ccccc1)c1ccc2nc(-c3ccco3)c(-c3ccco3)nc2c1 | 15.2 | -44.8 | · | 39.3* | 2.0
O=C(COC(=O)c1nn(CCO)c(=O)c2ccccc12)Nc1ccc(Cl)c(Cl)c1 | · | · | -2.4 | · | ·
Cc1cccc(C(=O)NCCNc2nc3cc(C)c(C)cc3cc2C)c1 | 25.0 | -0.7 | -5.3 | 2.8 | -1.6
O=C(Nc1ccc(Nc2ccncc2)cc1)c1ccc(Nc2ccnc3ccc([N+](=O)[O-])cc23)cc1 | -163.1 | 56.6* | -16.7 | 6.0 | 13.5
O=C1C2C3CCC(O3)C2C(=O)N1c1cccc(O)c1 (centres undefined) | · | · | -4.3 | 33.2* | ·
O=C(NCc1cccc(F)c1)C1CCC(=O)N(C2CC2)C1 (centres undefined) | · | · | -5.5 | -0.4 | ·
Cc1cccc(OCC(=O)Nc2ccc3c(c2)nc2n3CCOC2)c1 | · | · | -3.7 | 1.5 | ·
Cc1cc(C)c2cc(C#N)c(NCCCNC(=O)CCC(=O)O)nc2c1 | 12.8 | 41.0 | -5.4 | ? | 3.6
CCCC(=O)Nc1nn(CCC)c2nc3ccccc3cc12 | 14.1 | 3.8 | -6.0 | 7.6 | 7.7
CCOc1cc(C2C3=C(CCCC3=O)Nc3ccc4ncccc4c32)ccc1O (centres undefined) | 17.5 | -2.7 | -4.7 | 22.0* | 0.4
COc1ccc(NC(=O)C2(C)CCN2Cc2cccc(OC)c2OC)cc1OC (centres undefined) | · | · | -3.2 | · | ·
CN1CCc2c(sc3c2C(=O)NC(c2ccccc2)N3)C1 (centres undefined) | 5.1 | 76.0* | 2.2 | 5.2 | 106.2*
CN1CCc2c(sc3c2C(=O)NC(c2ccccn2)N3)C1 (centres undefined) | 7.3 | 65.3* | 8.8 | 133.3* | 99.0*
COc1ccccc1OCc1cc(C(=O)NCc2ccc(N3CCCC3=O)cc2)no1 | · | · | -6.8 | 3.1 | ·
COc1ccc(C#Cc2ccc3c(=O)c4ccccc4n(C)c3c2)cc1 | · | · | · | 87.9* | ·
CCCCn1nc(NC(=O)CCC)c2cc3cc(OC)ccc3nc21 | · | · | -0.5 | 71.2* | ·
Cc1ccc(Oc2nc3ccccn3c(=O)c2/C=C(\C#N)C(=O)Nc2c(C)n(C)n(-c3ccccc3)c2=O)c(C)c1 | 2.2 | 14.4 | 7.2 | 6.2 | 5.2
CC(C)(C)OC(=O)CNC(=O)c1[nH]cnc1C(=O)NC(c1ccccc1)c1ccccc1 | · | · | -3.0 | 2.7 | ·
O=c1cc(CSc2nc3ccccc3c(=O)[nH]2)c2ccc(O)cc2o1 | 27.4 | 51.9* | -5.7 | 6.5 | 21.1
SMILES | Hck Nef HTS | Runt-SMMHC FRET | CaV13 ICDI inh | RanGTP-Impb inh | Runt-CBFb FRET
C=CCc1c(O)c(CC)cc2c(C)cc(=O)oc12 | 105.8* | 80.2* | + | 62.1* | 47.4
CCOC(=O)/C(C#N)=C(C)/C=C1\Sc2ccccc2N1CC | 3.1 | -40.0 | -2.7 | 19.4* | -36.7
CCCc1cc(NCCCN2CCOCC2)n2c(nc3ccccc32)c1C#N | 101.4* | 61.5 | · | 13.5 | 12.5
O=C(O)CC1c2ccccc2C=Cc2ccccc21 | · | · | -4.5 | ? | ·
Cc1ccc(S(=O)(=O)N2CCC[C@H]2C(=O)OCc2nc3ccccc3s2)cc1 | · | · | -6.2 | · | ·
CCOC(=O)C1CCN(S(=O)(=O)c2cc(C(=O)N3CCCCC3)ccc2OC)CC1 | · | · | · | -5.0 | ·
Cc1cc(C(C)(C)C)cc(S(=O)(=O)NCCc2ccncc2)c1C | · | · | -17.5 | 3.6 | ·
CCOC(=O)c1cc2c(=O)n3ccccc3nc2n(CCCOC)c1=NC(C)=O | 172.9* | -19.2 | -0.8 | · | 56.0*
Cn1nc(-c2ccc(Cl)cc2)c2cc(C(=O)N3CCN(c4ccccc4)CC3)sc21 | 0.9 | -13.7 | 47.9* | 0.6 | -7.4
CC1CC1c1ccc(/C=C(\C#N)C(=O)Nc2ccc(Cl)cc2Cl)o1 (centres undefined) | 2.7 | -84.1 | -32.9 | 39.6* | -24.9
O=C(CCCN1C(=O)CSc2ncccc21)N1CCN(Cc2ccccc2)CC1 | 1.1 | -1.5 | 36.6* | 0.1 | -0.7
Cc1ccc(CN2C(=O)N/C(=C/c3ccc(-c4ccc(C(=O)O)cc4)o3)C2=O)cc1 | 89.3* | 80.3* | -4.8 | ? | 126.2*
N#CC1(C#N)C(c2ccccc2)OC23CCCCC2C1(C#N)C(=N)O3 (centres undefined) | 6.3 | 60.9 | -3.8 | 42.2* | 33.4
CCn1c(SCC(=O)NCCc2ccccc2)nc2sc3c(c2c1=O)CCN(C)C3 | 9.7 | 10.1 | -2.1 | 5.7 | 6.0
CCOc1ccc(N(C(=O)c2ccc(S(=O)(=O)N3CCCC3)cc2)C2C=CS(=O)(=O)C2)cc1 (centres undefined) | · | · | -6.1 | 3.7 | ·
CN1CCc2c(sc3c2C(=O)NC(c2ccc4c(c2)OCO4)N3)C1 (centres undefined) | · | 151.9* | -3.8 | 41.0* | 125.1*
COc1cc(C(=S)N2CCCCC2)ccc1OCC(=O)Nc1ccc(F)cc1 | · | · | -2.0 | 1.2 | ·
CCOC(=O)N1CCC(NC(=O)CCCN2C(=O)CSc3ncccc32)CC1 | 0.7 | -2.9 | · | 5.6 | 0.1
CCn1cc(C2C3=C(CC(C)(C)CC3=O)N(c3ccccc3)C3=C2C(=O)CC(C)(C)C3)c(C)n1 | 8.1 | 82.4* | -5.5 | ? | 22.7
COc1cc(OC)c(/C=C2\SC(=O)N(CC(=O)Nc3ccccc3F)C2=O)c(OC)c1 | · | · | -55.7 | 46.4* | ·
Cc1ncc(CO)c(/C=N/NC(=O)c2ccc(Br)cc2)c1O | -4.4 | 58.5* | · | 21.0* | 18.7
Fc1cccc(/C=N/Nc2ccccn2)c1 | 26.2 | -7.9 | 1.4 | 4.4 | -0.7
O=C(NCCc1nnc2ccc(N3CCCCCC3)nn12)c1ccccc1F | · | · | · | 1.8 | ·
CN(C)c1ccc(C=C2SC(=S)N(Cc3ccco3)C2=O)cc1 | · | · | -8.4 | · | ·
Cc1cccc(NC(=O)c2ccc3nccnc3c2)c1C | · | · | -2.2 | 1.0 | ·
CCOc1ccc(C(=O)NCC(=O)NNC(=O)CN(C)S(=O)(=O)c2ccc(Cl)cc2)cc1 | · | · | -6.1 | 2.9 | ·
CC(=O)Nc1sc(N/N=C\c2cccc(Cl)c2)nc1-c1cccs1 | 0.9 | 4.6 | -8.0 | 0.7 | 9.4
